Experimental findings from ChEMBL document CHEMBL1944541, “Novel inhibitors of nitric oxide synthase with antioxidant properties” (Eur J Med Chem, 2012) are described below.

A value given as a limit tells only on which side of the number the result lay.

In data set [1] the test system is Plasma. The data set can be described thus: Antioxidant activity in human plasma assessed as inhibition of Fe2+-induced lipid hydroperoxidation at 25 uM after 2 hrs by FOX assay relative to control. The format is functional, cell-free.
The subject of data set [2] is CYP450. In words: Inhibition of rat spleen microsomal CYP450 assessed as reduction of NADPH dependent cytochrome c at 500 uM. The format is ADME. The following applies: spleen microsomes, probe cytochrome c. The essentials: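 Rat spleen microsomal P450 activity measured as NADPH-dependent cytochrome c reduction. Incubation 15 min at 25 °C with or without compound, range 5–500.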

In data set [3] the test system is Radical scavenging activity. In words: Antioxidant activity assessed as DPPH free radical scavenging activity at 50 uM after 10 mins relative to control. The data set is classed as functional. In a few lines: (§1)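 Compounds in ethanol with DPPH radical, tested at 50, 100 and 500, held 10 min at room temperature. Absorbance read at 517 nm and reported as percent decrease against control. IC50 was calculated for selected compounds. Trolox served as reference. Standard deviation was ≤10% (n ≥ 3).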
On the technique in general: DPPH is a stable violet radical that fades when it is reduced.

Data set [4] in a line: Antioxidant activity assessed as NADH oxidation-induced superoxide radical scavenging activity after 20 mins. The data set is classed as functional. The essentials: (§2)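 Superoxide generated without a Fenton-type reaction from NADH, EDTA/MnCl2 and β-mercaptoethanol in triethanolamine-diethanolamine buffer, pH 7.4 (1 mL). Compounds tested at 25, 50 and 100. […] IC50 was calculated. SOD (40 mU/ml) served as reference. SD ≤10% (n ≥ 3).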

Data set [5] deals with Radical scavenging activity. The data set can be described thus: Antioxidant activity assessed as DPPH free radical scavenging activity at 100 uM after 10 mins relative to control. The data set is classed as functional. In a few lines: as §1
Data set [6] is described as follows: Antioxidant activity assessed as NADH oxidation-induced superoxide radical scavenging activity at 100 uM after 20 mins relative to control. The data set is classed as functional. In a few lines:
as §2

For data set [7], the target named is T1, Nitric oxide synthase 3 (Mus musculus, UniProt P70313).
T1 sequence (P70313 whole entry): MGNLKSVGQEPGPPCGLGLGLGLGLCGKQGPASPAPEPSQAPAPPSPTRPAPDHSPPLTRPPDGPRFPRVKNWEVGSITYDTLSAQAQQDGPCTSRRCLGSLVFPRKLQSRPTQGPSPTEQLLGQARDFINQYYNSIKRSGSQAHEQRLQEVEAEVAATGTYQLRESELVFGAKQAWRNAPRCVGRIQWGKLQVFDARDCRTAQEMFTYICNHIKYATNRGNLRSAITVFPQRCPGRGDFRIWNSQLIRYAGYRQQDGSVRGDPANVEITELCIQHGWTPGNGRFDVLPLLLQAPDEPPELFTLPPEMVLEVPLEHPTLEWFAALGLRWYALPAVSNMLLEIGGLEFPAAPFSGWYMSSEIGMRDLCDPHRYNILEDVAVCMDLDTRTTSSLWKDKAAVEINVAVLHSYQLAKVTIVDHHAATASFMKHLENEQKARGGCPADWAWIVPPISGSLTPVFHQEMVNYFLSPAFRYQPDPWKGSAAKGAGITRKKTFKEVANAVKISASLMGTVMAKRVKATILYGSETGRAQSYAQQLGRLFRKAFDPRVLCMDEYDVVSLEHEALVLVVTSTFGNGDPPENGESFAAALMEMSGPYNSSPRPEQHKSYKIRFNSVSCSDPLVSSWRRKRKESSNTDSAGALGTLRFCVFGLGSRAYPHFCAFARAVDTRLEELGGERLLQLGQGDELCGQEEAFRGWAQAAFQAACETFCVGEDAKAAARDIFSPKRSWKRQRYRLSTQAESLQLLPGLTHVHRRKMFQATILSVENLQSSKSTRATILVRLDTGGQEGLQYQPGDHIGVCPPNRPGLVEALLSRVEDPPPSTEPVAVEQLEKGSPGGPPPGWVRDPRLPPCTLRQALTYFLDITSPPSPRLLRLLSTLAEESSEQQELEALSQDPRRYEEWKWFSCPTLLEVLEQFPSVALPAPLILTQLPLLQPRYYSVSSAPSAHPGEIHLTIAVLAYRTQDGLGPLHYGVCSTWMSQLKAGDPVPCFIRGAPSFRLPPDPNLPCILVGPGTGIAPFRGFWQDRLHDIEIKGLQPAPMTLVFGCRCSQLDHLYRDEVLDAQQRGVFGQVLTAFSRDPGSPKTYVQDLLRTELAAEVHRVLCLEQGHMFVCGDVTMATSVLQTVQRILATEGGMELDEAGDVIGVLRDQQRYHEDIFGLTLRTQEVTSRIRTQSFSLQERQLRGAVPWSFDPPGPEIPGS
The data set can be described thus: Inhibition of C57BL/6 mouse eNOS assessed as conversion of oxyhemoglobin to methemoglobin by UV spectrophotometer analysis. In a few lines: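 eNOS from H5V mouse endothelial cells (passage 5, DMEM with 10% FCS, 37 °C, 5% CO2). Cells were sonicated in Tris-HCl pH 7.4 with EDTA, DTT and protease inhibitors, and the 20,000 g supernatant was used. Activity was followed as oxyhemoglobin→methemoglobin conversion in Hepes pH 7.4 with L-arginine, NADPH, FAD, BH4, Ca2+ and calmodulin. Compounds tested at 500, 100 and 50. Results reported as Ki or percent inhibition.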

Data set [8] is described as follows: Antioxidant activity assessed as NADH oxidation-induced superoxide radical scavenging activity at 50 uM after 20 mins relative to control. The data set is classed as functional. The essentials:
as §2

For data set [9], the system named is Plasma. In words: Antioxidant activity in human plasma assessed as inhibition of Fe2+-induced lipid hydroperoxidation after 2 hrs by FOX assay. The data set is classed as functional, cell-free.
Data set [10] addresses Nitric oxide synthase 1 (Rattus norvegicus, UniProt P29476). In words: Inhibition of rat recombinant nNOS expressed in baculovirus-infected Sf9 cells assessed as conversion of oxyhemoglobin to methemoglobin by UV spectrophotometer analysis.
Data set [11] relates to Plasma. In words: Antioxidant activity in human plasma assessed as inhibition of Fe2+-induced lipid hydroperoxidation at 50 uM after 2 hrs by FOX assay relative to control. The format is functional, cell-free. In a few lines:
(§3)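 Plasma from a healthy donor: heparinized venous blood taken after an overnight fast, spun at 800 g for 20 min. Plasma was diluted 1:1 with oxygenated PBS and incubated 2 h at 37 °C with or without compound (10, 50, 100). Lipid hydroperoxides were measured by FOX assay (Fe2+→Fe3+ with xylenol orange, 560 nm), calibrated against H2O2. Results given as percent inhibition against untreated plasma.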

Data set [12] can be described thus: Antioxidant activity assessed as NADH oxidation-induced superoxide radical scavenging activity at 25 uM after 20 mins relative to control. The data set is classed as functional. The essentials: as §2
The test system of data set [13] is Radical scavenging activity. The data set can be described thus: Antioxidant activity assessed as DPPH free radical scavenging activity at 500 uM after 10 mins relative to control. The data set is classed as functional. In a few lines: as §1
The subject of data set [14] is Radical scavenging activity. The data set can be described thus: Antioxidant activity assessed as DPPH free radical scavenging activity after 10 mins. The format is functional. In a few lines:
as §1

For data set [15], the system named is Plasma. In words: Antioxidant activity in human plasma assessed as inhibition of Fe2+-induced lipid hydroperoxidation at 100 uM after 2 hrs by FOX assay relative to control. The data set is classed as functional, cell-free. In a few lines:
as §3

Chain of Nitric oxide synthase 1 (P29476 whole entry): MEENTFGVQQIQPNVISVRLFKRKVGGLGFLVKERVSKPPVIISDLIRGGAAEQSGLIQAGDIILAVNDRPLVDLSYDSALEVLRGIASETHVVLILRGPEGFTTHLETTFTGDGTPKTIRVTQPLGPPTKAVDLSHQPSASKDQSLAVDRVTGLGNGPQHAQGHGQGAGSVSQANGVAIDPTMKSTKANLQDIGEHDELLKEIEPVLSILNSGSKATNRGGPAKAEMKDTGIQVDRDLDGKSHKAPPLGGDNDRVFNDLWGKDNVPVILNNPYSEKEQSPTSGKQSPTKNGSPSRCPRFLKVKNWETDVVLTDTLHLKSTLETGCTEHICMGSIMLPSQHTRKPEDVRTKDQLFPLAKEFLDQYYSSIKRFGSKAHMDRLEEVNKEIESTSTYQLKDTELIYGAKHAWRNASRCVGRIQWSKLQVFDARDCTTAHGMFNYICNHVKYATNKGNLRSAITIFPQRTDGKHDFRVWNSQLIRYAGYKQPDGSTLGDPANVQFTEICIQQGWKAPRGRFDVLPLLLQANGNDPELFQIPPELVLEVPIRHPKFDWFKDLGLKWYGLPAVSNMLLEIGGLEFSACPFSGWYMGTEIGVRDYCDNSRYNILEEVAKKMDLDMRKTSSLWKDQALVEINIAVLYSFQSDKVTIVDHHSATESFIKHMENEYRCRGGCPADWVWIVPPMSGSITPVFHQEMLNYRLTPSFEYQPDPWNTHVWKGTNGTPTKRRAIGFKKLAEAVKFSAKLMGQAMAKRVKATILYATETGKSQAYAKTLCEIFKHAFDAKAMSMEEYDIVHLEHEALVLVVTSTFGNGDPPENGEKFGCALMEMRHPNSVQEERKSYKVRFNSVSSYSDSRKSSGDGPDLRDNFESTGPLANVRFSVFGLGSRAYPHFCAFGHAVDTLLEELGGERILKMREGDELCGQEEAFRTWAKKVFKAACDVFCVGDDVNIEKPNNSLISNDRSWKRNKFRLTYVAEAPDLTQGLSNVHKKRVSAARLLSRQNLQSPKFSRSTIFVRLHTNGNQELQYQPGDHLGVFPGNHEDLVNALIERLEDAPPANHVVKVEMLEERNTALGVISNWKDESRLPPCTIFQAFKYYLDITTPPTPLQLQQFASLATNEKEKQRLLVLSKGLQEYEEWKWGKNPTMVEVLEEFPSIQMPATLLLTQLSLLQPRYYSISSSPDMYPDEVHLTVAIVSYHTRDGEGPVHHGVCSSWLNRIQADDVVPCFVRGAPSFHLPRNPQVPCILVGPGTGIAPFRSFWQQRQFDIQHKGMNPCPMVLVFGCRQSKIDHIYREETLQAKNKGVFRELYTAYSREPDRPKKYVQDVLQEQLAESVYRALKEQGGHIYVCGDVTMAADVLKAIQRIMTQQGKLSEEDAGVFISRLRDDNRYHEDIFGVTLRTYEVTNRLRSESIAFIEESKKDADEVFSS

What is called inhibition is the relative decrease from the control value, in per cent. As usually defined, the IC50 is the concentration that inhibits the measured activity by half. Broadly, the Ki is the equilibrium dissociation constant of an inhibitor or competing ligand from its target. In the case of `Cc1cn(CC(=O)c2ccc([N+](=O)[O-])cc2)cn1`, the results for the inhibition in [1], in data set [11] and in [15] were 53%, 65% and 69%, respectively. Besides, in data set [2], the inhibition at 500 µM was 13%. The Activity was 12% in [3]; “Dose-dependent effect” in data set [4]; 17% in data set [5]; 56% in data set [6]; 23% in data set [8]; 20% in data set [12]. Also, the Activity is 41% in data set [13] and “Dose-dependent effect” in data set [14]. Further, the IC50 is 66 µM in data set [4], 10 µM in data set [9] and over 500 µM in data set [14]. The Ki was over 2 mM in [7] and 85 µM in data set [10].
